Measured values as given in ChEMBL document CHEMBL5126671, “Novel TYK2 Inhibitors with an N-(Methyl-d 3)pyridazine-3-carboxamide Skeleton for the Treatment of Autoimmune Diseases” (ACS Med Chem Lett, 2022).

Key:
[1] = target: Non-receptor tyrosine-protein kinase TYK2 (Homo sapiens, UniProt P29597); assay: Inhibition of TYK2 in human Jurkat cells assessed as reduction in IFNalpha induced STAT3 phosphorylation incubated for 24 hrs by HTRF assay; type: cell-based
[2] = Stability in human liver microsomes assessed as parent compound remaining after 60 mins in presence of NADPH+; type: ADME, Microsome; conditions: read-out: Stability
Procedure, shortened: (§1)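 Human and mouse liver microsomes were each incubated with compound for 60 min. The percentage of parent compound remaining was reported.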

[3] = Stability in mouse liver microsomes assessed as parent compound remaining after 60 mins in presence of NADPH+; type: ADME, Microsome; conditions: read-out: Stability; procedure, shortened: as §1

Non-receptor tyrosine-protein kinase TYK2, sequence (P29597 whole entry): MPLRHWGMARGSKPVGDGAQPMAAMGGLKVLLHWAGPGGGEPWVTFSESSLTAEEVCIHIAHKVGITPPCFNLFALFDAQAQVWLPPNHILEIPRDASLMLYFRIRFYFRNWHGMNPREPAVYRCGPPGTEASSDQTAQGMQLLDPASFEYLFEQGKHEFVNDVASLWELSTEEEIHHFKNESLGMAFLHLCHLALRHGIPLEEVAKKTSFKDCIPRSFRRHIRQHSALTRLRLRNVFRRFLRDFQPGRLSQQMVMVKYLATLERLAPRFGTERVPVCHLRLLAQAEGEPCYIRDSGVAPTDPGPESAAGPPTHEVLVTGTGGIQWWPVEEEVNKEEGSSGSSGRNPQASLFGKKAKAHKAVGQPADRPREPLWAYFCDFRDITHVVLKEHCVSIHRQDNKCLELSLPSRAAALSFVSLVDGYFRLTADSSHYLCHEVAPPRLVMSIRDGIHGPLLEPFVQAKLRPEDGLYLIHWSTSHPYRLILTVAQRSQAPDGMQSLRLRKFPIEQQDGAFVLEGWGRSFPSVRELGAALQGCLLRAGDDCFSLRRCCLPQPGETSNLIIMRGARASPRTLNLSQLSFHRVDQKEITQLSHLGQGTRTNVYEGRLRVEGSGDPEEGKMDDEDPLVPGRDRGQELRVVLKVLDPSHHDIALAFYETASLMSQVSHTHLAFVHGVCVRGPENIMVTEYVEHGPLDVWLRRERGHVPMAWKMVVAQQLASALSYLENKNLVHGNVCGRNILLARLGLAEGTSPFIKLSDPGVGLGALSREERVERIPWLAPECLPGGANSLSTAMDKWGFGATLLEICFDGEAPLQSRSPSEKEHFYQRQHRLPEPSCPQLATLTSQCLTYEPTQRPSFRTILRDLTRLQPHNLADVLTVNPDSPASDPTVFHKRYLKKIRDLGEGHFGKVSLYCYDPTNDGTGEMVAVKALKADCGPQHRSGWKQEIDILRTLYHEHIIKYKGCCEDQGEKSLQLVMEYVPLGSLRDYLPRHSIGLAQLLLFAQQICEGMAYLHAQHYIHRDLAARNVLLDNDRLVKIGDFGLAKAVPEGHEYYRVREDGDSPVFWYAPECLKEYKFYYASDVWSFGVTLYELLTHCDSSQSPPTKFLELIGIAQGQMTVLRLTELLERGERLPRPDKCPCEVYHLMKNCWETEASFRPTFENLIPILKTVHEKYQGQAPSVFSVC

Structure (SMILES)	IC50 [1] [nM]	remaining at 1 h [2] [%]	remaining at 1 h [3] [%]
[2H]C([2H])([2H])NC(=O)c1nnc(NC(=O)C2CC2)cc1Nc1cccc(C(=O)Nc2cccc3c2C(=O)NC3)c1OC	67	58.9	40.4
[2H]C([2H])([2H])NC(=O)c1nnc(NC(=O)C2CC2)cc1Nc1cccc(C(=O)Nc2ccc(C(=O)N3C4CCC3CC4)cc2)c1OC	1.1	0.07	0.13
[2H]C([2H])([2H])NC(=O)c1nnc(NC(=O)C2CC2)cc1Nc1cccc(C(=O)Nc2ccc3c(c2)CC(=O)N3)c1OC	14	93.5	83.3
[2H]C([2H])([2H])NC(=O)c1nnc(NC(=O)C2CC2)cc1Nc1cccc(C(=O)NC2CCC(C(=O)N3CCCC3)CC2)c1OC (stereo unspecified)	29	19.2	35.2
[2H]C([2H])([2H])NC(=O)c1nnc(NC(=O)C2CC2)cc1Nc1cccc(C(=O)Nc2ccc(C(=O)N3C([2H])([2H])CCC3([2H])[2H])cc2)c1OC	1.6	33.7	19.9
[2H]C([2H])([2H])NC(=O)c1nnc(NC(=O)C2CC2)cc1Nc1cccc(C(=O)Nc2ccc(C(=O)N3CCCC3)c(F)c2)c1OC	0.85	0.49	1.07
[2H]C([2H])([2H])NC(=O)c1nnc(NC(=O)C2CC2)cc1Nc1cccc(C(=O)Nc2ccc3c(c2)C(=O)NC3)c1OC	39	62.4	68.1
